Test results: publication PMC4334291 (Journal of Chemical Information and Modeling, 2014)

Legend:
[1] = test system: S. epidermidis ATCC 12228; test: Bacterial growth assay, S. epidermidis; type: cell-based, Staphylococcus epidermidis; details: 100 μM, after 6 h
Procedure, shortened: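 Overnight culture at 37 °C and 300 rpm in 1% peptone, 1% beef extract, 0.5% NaCl (pH 7.1), diluted 15×. Grown at 37 °C and 300 rpm with test compound at 100 μM, 0.3% DMSO (negative control) or ampicillin 100 μg/mL (positive control). A595 read at 6 h. Four independent experiments, mean ± SEM, Bonferroni all-pair comparison.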

MDCK cells = test: Mammalian cells growth/toxicity assay; type: cell-based, Canine; details: 30 μM, 1 day
Procedure, shortened: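 MDCK cells kept in DMEM with 10% FBS, penicillin/streptomycin and 2 mM L-glutamine. Seeded at 5.0 × 10^3 cells/well for 6 h (37 °C, 5% CO2), then starved overnight in 0.25% FBS DMEM. Exposed for 1 day to test compound at 30 μM or ampicillin 30 μM (negative control). CCK-8 added; A450 of WST-8 formazan read after 3 h. Four independent experiments, mean ± SEM, Dunnett's test.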

E. coli BL21 = test: Bacterial growth assay, E. coli BL21; type: cell-based; details: 100 μM, 4 and 8 h
Procedure, shortened: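 E. coli BL21 grown overnight at 37 °C and 300 rpm in 0.5% yeast extract, 1% tryptone, 0.5% NaCl (pH 7.0), then diluted 10×. Grown at 37 °C and 300 rpm with test compound at 100 μM, 0.3% DMSO (negative control) or ampicillin 100 μM (positive control). A595 read at 4, 6 and 8 h. Four independent experiments, mean ± SEM, Dunnett's test.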

E. coli JM109 = test: Bacterial growth assay, E. coli JM109; type: cell-based; details: data not shown
Procedure, shortened: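 JM109 culture handled as follows: overnight growth at 37 °C, 300 rpm, in 0.5% yeast extract/1% tryptone/0.5% NaCl medium (pH 7.0), then 10× dilution. Incubated at 37 °C, 300 rpm, in medium with test compound, 0.3% DMSO as negative control or ampicillin as positive control. Culture absorbance at 595 nm read after 4, 6 and 8 h.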

SH-SY5Y cells = test: Mammalian cells growth/toxicity assay; type: cell-based, human; details: data not shown; 2 days
wild-type saDHFR = wild-type saDHFR (Staphylococcus aureus, UniProt P0A017); test: S. aureus DHFR enzymatic assay; type: biochemical
Solubility in DMSO = type: physicochemical; details: at 100 μM in DMSO

Solubility in DMSO (Solubility in DMSO)	Compound	Inhibitory effect on the growth of S. epidermidis [1]	Toxic effects on MDCK cells (MDCK cells)	Inhibitory effect on the growth of E. coli BL21 (E. coli BL21)	Inhibitory effect on the growth of E. coli JM109 (E. coli JM109)	Cell death induced in SH-SY5Y cells (SH-SY5Y cells)	IC50 (wild-type saDHFR) [nM]
–	O=C(O)CN1C(=O)C(=C2C(=O)N(Cc3ccc(Cl)cc3)c3ccccc32)SC1=S [KB1, {5-[1-(4-chlorobenzyl)-2-oxo-1,2-dihydro-3H-indol-3-ylidene]-4-oxo-2-thioxo-1,3-thiazolidin-3-yl}acetic acid]	strong inhibitory effects	did not show any toxic effects	did not show inhibitory effects	did not show inhibitory effects	43.3%	–
–	O=C(O)CCCN1C(=O)C(=C2C(=O)N(Cc3ccc(Cl)cc3)c3ccccc32)SC1=S [KBS1, 4-{5-[1-(4-chlorobenzyl)-2-oxo-1,2-dihydro-3H-indol-3-ylidene]-4-oxo-2-thioxo-1,3-thiazolidin-3-yl}butanoic acid]	significant inhibitory effects	weak toxic effect	no inhibitory effects	no inhibitory effects	35.4–52.1%	460 ± 170
not soluble	Cc1ccc(CN2C(=O)C(=C3SC(=S)N(CC(=O)O)C3=O)c3ccccc32)cc1 [KBS2, {5-[1-(4-methylbenzyl)-2-oxo-1,2-dihydro-3H-indol-3-ylidene]-4-oxo-2-thioxo-1,3-thiazolidin-3-yl}acetic acid]	–	–	–	–	–	–
–	O=C(O)CN1C(=O)C(=C2C(=O)N(Cc3ccccc3Cl)c3ccccc32)SC1=S [KBS3, {5-[1-(2-chlorobenzyl)-2-oxo-1,2-dihydro-3H-indol-3-ylidene]-4-oxo-2-thioxo-1,3-thiazolidin-3-yl}acetic acid]	significant inhibitory effects	did not exhibit toxic effects	no inhibitory effects	no inhibitory effects	35.4–52.1%	–
–	O=C(O)CCN1C(=O)C(=C2C(=O)N(Cc3ccc(F)cc3)c3ccccc32)SC1=S [KBS4, 3-{5-[1-(4-fluorobenzyl)-2-oxo-1,2-dihydro-3H-indol-3-ylidene]-4-oxo-2-thioxo-1,3-thiazolidin-3-yl}propanoic acid]	significant inhibitory effects	did not exhibit toxic effects	no inhibitory effects	no inhibitory effects	35.4–52.1%	–
–	CCOCCCN1C(=O)C(=C2C(=O)N(Cc3ccc(Cl)cc3)c3ccccc32)SC1=S [KBS5, 1-(4-chlorobenzyl)-3-[3-(3-ethoxypropyl)-4-oxo-2-thioxo-1,3-thiazolidin-5-ylidene]-1,3-dihydro-2H-indol-2-one]	inactive	–	–	–	–	–
